Source: PubChem BioAssay (The Scripps Research Institute Molecular Screening Center)
CHRM5 agonist – human M5 muscarinic receptor agonists, primary screen, CHO-K1 cells, Fluo-8 calcium fluorescence | activation, % at 3 µM | hit rate 0.19% among 360,000 | Muscarinic acetylcholine receptor M5 (Homo sapiens), P08912 | AID 624037, 2012 | CHO-K1 hM5 cells; 0% DMSO wells, 100% maximal acetylcholine response;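 active = activation above the run's mean over test compounds plus 3 SD, cut at about 23% in these data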;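 also: signal is peak over basal fluorescence ratio across the kinetic read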
Target sequence (P08912 whole entry, looked up): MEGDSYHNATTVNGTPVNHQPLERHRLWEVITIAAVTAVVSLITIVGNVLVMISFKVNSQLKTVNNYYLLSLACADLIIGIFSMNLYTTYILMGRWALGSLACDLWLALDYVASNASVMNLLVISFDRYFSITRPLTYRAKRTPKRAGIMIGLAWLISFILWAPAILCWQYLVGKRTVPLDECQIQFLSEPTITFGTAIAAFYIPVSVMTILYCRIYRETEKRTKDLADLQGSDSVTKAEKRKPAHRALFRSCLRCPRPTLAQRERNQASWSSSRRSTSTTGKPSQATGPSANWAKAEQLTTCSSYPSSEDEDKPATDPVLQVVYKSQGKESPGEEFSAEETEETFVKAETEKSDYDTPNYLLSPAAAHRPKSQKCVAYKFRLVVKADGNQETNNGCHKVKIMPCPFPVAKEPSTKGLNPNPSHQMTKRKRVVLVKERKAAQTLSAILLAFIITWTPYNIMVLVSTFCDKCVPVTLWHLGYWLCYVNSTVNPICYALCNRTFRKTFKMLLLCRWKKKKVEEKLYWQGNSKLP
M4 antag – human M4 muscarinic receptor antagonists, primary screen, CHO cells, Fluo-8 calcium fluorescence; Muscarinic acetylcholine receptor M4 (Homo sapiens), P08173; CHO-hM4 cells, ACh EC80; inhibition, % at 3 µM; hit rate 0.73% among 360,000; AID 624125, 2012;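 active = inhibition above its plate's cutoff, the mean inhibition of sample wells plus 3 SD, cut at about 27% in these data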
M4 ag – human M4 muscarinic receptor agonists, primary screen, CHO-K1 cells, Fluo-8 calcium fluorescence | Muscarinic acetylcholine receptor M4 (Homo sapiens), P08173 | CHO-K1 hM4/Gqi5; vehicle 0%, full acetylcholine response 100% | activation, % at 3 µM | hit rate 0.14% among 360,000;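 active = activation above the run mean over all test wells plus 3 SD, cut at about 32% in these data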;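 also: peak over basal fluorescence ratio per well then scaled between controls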
CHRM5 PAM – human M5 muscarinic receptor positive allosteric modulators, primary screen, CHO-K1 cells, Fluo-8 calcium fluorescence; Muscarinic acetylcholine receptor M5 (Homo sapiens), P08912; CHO-K1 hM5, ACh EC20 PAM; 0% = ACh EC20, 100% = ACh EC100; activation, % at 3 µM; hit rate 0.3% among 360,000; AID 624038, 2012;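 active = activation above the run cutoff, the mean activation of all test compounds plus 3 SD, cut at about 18% in these data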
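system = human M5 receptor in CHO-K1 cells | reagent = EC20 acetylcholine as agonist stimulus | compound dosing = single-point, 3 µM nominal | incubation = Fluo-8 loading 80 min at 37 °C plus 30 min room temperature | detection = Fluo-8 calcium dye fluorescence, kinetic read | benchmarks = low control EC20 acetylcholine (0%), high control EC100 acetylcholine (100%)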
CHRM4 PAM – human M4 muscarinic receptor positive allosteric modulators, primary screen, CHO-K1 cells, Fluo-8 calcium fluorescence | Muscarinic acetylcholine receptor M4 (Homo sapiens), P08173 | CHO-K1 hM4/Gqi5, ACh EC20; 0% = ACh EC20, 100% = maximal ACh | AID 624126, 2012 | hit rate 0.4% among 360,000 | activation, % at 3 µM;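 active = activation above its plate's cutoff, the mean activation of sample wells plus 3 SD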
M5 antag – human M5 muscarinic receptor antagonists, primary screen, CHO cells, Fluo-8 calcium fluorescence | Muscarinic acetylcholine receptor M5 (Homo sapiens), P08912 | hit rate 0.59% among 360,000 | inhibition, % at 3 µM | AID 624040, 2012 | CHO-hM5 cells, ACh EC80;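 active = inhibition above a per-plate cutoff, the mean of that plate's test compounds plus 3 SD, cut at about 27% in these data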
Numbers stand for hits; - = inactive. This is a sample that favours compounds with a hit; in the whole collection about 1.9% have one here.

SMILES	CHRM5 agonist	M4 antag	M4 ag	CHRM5 PAM	CHRM4 PAM	M5 antag
O=C(Nc1ccccc1N1CCN(c2ccc(F)cc2)CC1)C12CC3CC(CC(C3)C1)C2	-	-	-	20	-	-
O=c1[nH]c(C2CCN(S(=O)(=O)c3ccc([N+](=O)[O-])cc3)CC2)nc2c1nnn2Cc1ccccc1	-	-	-	-	-	-
COc1ccc(/C=C/C(=O)NC(=S)N2CCN(c3ccccn3)CC2)cc1OC	-	-	-	-	-	-
C=C1C(=O)[C@]23C[C@H]1CCC2[C@@]1(C)C(C[C@@H]3O)[C@](C)(C(=O)OC)CC[C@@H]1OC(C)=O (stereo partly drawn)	-	58	-	-	-	-
CC(C)(C)n1nnnc1C(c1ccccc1OC(F)(F)F)N1CCN(C/C=C/c2ccccc2)CC1 (stereo not drawn)	-	-	-	-	-	-
C=CCn1c2c(c(=O)[nH]c1=S)CN(C(C)c1ccccc1)CN2 (stereo not drawn)	-	-	-	-	-	-
COc1ccccc1NC(=O)c1ccc(NC(=O)COC(=O)C2(C)CC2(Cl)Cl)cc1 (stereo not drawn)	-	-	-	-	-	28.8
Cc1nc(-c2nnc(-c3ccccc3)o2)c(C(F)(F)F)o1	-	29	-	-	-	-
CC1CCN(C(=O)Cn2cc(C#N)c3ccccc32)CC1	-	27	-	-	-	-
COc1cccc(CN(C)C(=O)c2cc(-c3ccc(F)cc3)nc3ccccc23)c1	-	-	-	-	-	-
S=C1NCc2cncnc2N1	-	-	-	-	-	-
CC1=CC(=O)C(C(C)C)=C/C1=N/OS(=O)(=O)c1ccccc1	-	79	-	-	-	51
Cc1cccc(OCc2nc(-c3ccc(-n4cccc4)cc3)no2)c1	-	-	-	-	18	-
Cc1cc(C(=O)CSc2nc3ccc(Cl)cc3[nH]2)c(C)n1CC1CCCO1 (stereo not drawn)	-	30.5	-	-	-	-
O=C(CSCc1ccc(F)cc1)N1CCN(c2ccc(F)cc2)CC1	-	-	-	-	-	-
CCOC(=O)c1cn(CC#N)c2cc(F)c(F)cc2c1=O	-	-	-	-	24	-
CCN1CCN(C(=O)C2CCC(=O)N(CCCN3CCCC3=O)C2)CC1 (stereo not drawn)	-	-	-	-	-	-
Cc1ccc(S(=O)(=O)Nc2ccc3nc(C)sc3c2)cc1	-	-	-	-	-	30
Oc1ccc(/C=N/Nc2ccc(C(F)(F)F)cn2)cc1	-	-	-	-	-	-
CCCCn1c(N)c(N(CCOC)C(=O)Cn2c(=O)oc3ccccc32)c(=O)[nH]c1=O	-	-	-	-	-	-
CCOC(=O)c1ccc(C(=O)OCC)nc1	-	-	-	21	-	-
COc1ccc([N+](=O)[O-])cc1NC(=O)C(C)OC(=O)CC1CCCC1 (stereo not drawn)	-	-	-	-	-	-
CC1CN(C(=O)c2ccc(NS(=O)(=O)c3ccc(C(C)(C)C)cc3)cc2)CC(C)O1 (stereo not drawn)	47.9	-	33.2	-	-	-
O=C1C=C(c2c(O)ccc3ccccc23)c2ccccc2C1=O	-	47.4	-	-	-	-
C/C(=N\NC(=O)c1nnn(-c2nonc2N)c1CSc1ccccc1)c1ccc2c(c1)OCO2	-	-	-	-	-	-
SMILES	CHRM5 agonist	M4 antag	M4 ag	CHRM5 PAM	CHRM4 PAM	M5 antag
CC(=O)c1ccc(NC(=O)CN2CCN(CC(=O)Nc3ccc(C(C)=O)cc3)CC2)cc1	-	-	-	27	-	-
Cc1ccc(OCCNC(=O)Cc2ccc(F)cc2)cc1	-	-	-	-	-	-
Cc1ccc(C(=O)OCC(=O)Nc2ccc3c(c2)OCO3)o1	-	-	-	20	-	-
COc1ccc2[nH]cc(CCNC(=O)Cc3ccc(F)cc3)c2c1	-	-	-	-	-	-
COc1ccc(C(N)c2csc(Nc3cc(Oc4ccccc4)ncn3)n2)cc1 (stereo not drawn)	-	41.4	-	-	-	29.5
CC(=O)Nc1ccc(S(=O)(=O)N2CCC(NC(=O)C(Cc3cccn3C)NC(C)=O)CC2)cc1 (stereo not drawn)	-	-	-	28	-	-
COc1ccc(C2Oc3ccccc3N2C(C)=O)cc1 (stereo not drawn)	-	31.1	-	-	-	-
CCN(C(=O)c1ccc(=O)[nH]c1)c1c(N)n(Cc2ccccc2)c(=O)[nH]c1=O	-	-	-	-	22	-
Oc1ccc(Cl)cc1C1=NNC(c2ccc(Cl)cc2)C1 (stereo not drawn)	-	-	-	-	-	-
COc1ccc(CN(CCC(c2ccccc2)c2ccco2)C(=O)c2ccco2)cc1 (stereo not drawn)	-	-	-	-	-	-
Cc1ccc(CONC(=O)c2ccc(C)cc2)cc1	-	-	-	-	-	-
Cc1cc(N2C(=O)c3ccc(C(=O)Nc4ccccc4O)cc3C2=O)no1	-	-	-	-	-	27.6
CC(O)Cc1cn([C@@H](CCCCN)C(=O)N2CCNCC2)nn1 (stereo partly drawn)	-	-	-	-	-	-
COc1ccc(-c2coc3c(C(=O)NCc4ccc(OC)c(OC)c4)cccc23)c(C)c1	-	37	-	-	-	36
O=C(c1cccs1)n1cc(C(=S)N2CCOCC2)c2ccccc21	-	-	-	-	-	-
CCCN1CN(Cc2ccccc2)CC2=C1CC(C)(C)CC2=O	-	-	-	-	-	-
CCc1noc(N)c1C(=O)Nc1ccc(F)c(Cl)c1	-	-	-	22	-	-
CC(=O)N/C(=N/c1nc(C)cc(C)n1)Nc1cccc(C)c1C	-	-	-	-	-	-
CCCCCCCn1c2c(c(=N)c3ccccc31)CCC2	-	-	-	-	-	27
Cc1ccc(-c2cc(Cc3ccccc3)c(=O)[nH]n2)cc1	-	-	-	-	-	-
COc1ccc(CCNC(=O)CCCN2C(=O)c3ccccc3C2=O)cc1	-	-	-	-	-	-
COc1ccc(-c2nc3ccccn3c2NCc2ccc3c(c2)OCO3)cc1	-	-	-	-	-	-
CCN(CC)CCNC(=O)c1ccc(NC(=O)c2ccc(S(=O)(=O)N3CCCC3)cc2)cc1	-	-	-	-	-	-
COCCNc1nc2nonc2nc1N(C)Cc1cccc2cnccc12	-	-	-	-	-	-
CN(C)C(CNC(=S)Nc1ccc(F)cc1)c1cccnc1 (stereo not drawn)	-	-	-	-	-	-
Cc1c(N)cc2c(c1N)C(C)(C)CC2(C)C	-	-	-	-	-	-
COc1ccc(-n2c(C)c(C(C)=O)c(C(C)=O)c2C)cc1OC	-	-	-	-	17.5	-
CCC(C(=O)NCc1ccc(F)cc1)N(Cc1cccs1)C(=O)c1snc(C(N)=O)c1N (stereo not drawn)	-	-	-	-	-	-
